Reference: ChEMBL document CHEMBL3865830, “Multifunctional diamine AGE/ALE inhibitors with potential therapeutical properties against Alzheimer's disease” (Eur J Med Chem, 2016)

System: not listed separately
Assay: Metal chelating activity of compound assessed as compound-Cu2+ complex formation at 0.02 mM after 10 mins in presence of CuSO4.5H2O by complexometric indicator murexide based UV-Vis spectrophotometric analysis
Type: physicochemical
Conditions: 20 µM
Summary of the method: (§1)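 Compound (0.02-2 mM) incubated with CuSO4 (120 µM) for 10 min at rt, in 10 mM hexamine/HCl with 10 mM KCl (pH 5.0), or in buffer/MeOH 75:25 for poorly soluble compounds. Murexide added, 1 min more. The A485/A520 ratio gives free Cu2+ from a CuSO4 calibration curve (0-125 µM). % chelation is taken by difference from the no-compound control; triplicates.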

| Activity | SMILES |
| --- | --- |
| 6.59% | Cl.Cl.NCC(N)CCCCNC(=O)CCn1cccc(OCc2ccccc2)c1=O (stereo not drawn) |
| 11.08% | CC(C)(C)OC(=O)NCC(CCCCNC(=O)CCn1cccc(O)c1=O)NC(=O)OC(C)(C)C.Cl.Cl (stereo not drawn) |
| 18.81% | NCCN [ETHYLENEDIAMINE] |
| 12.05% | Cl.Cl.NCC(N)CCCCNC(=O)CCn1cccc(O)c1=O (stereo not drawn) |
| 0.73% | NCCC(=O)N[C@@H](Cc1cnc[nH]1)C(=O)O [CARNOSINE] |

System: not listed separately
Assay: Reactive carbonyl species trapping activity of compound assessed as MGO adduct formation at 10 mM preincubated for 24 hrs with MGO measured after 0.25 hrs by LCMS analysis
Type: physicochemical
Conditions: 10000 µM

| Activity | SMILES |
| --- | --- |
| 98% | Cl.Cl.NCC(N)CCCCNC(=O)CCn1cccc(O)c1=O (stereo not drawn) |
| 46% | NCCC(=O)N[C@@H](Cc1cnc[nH]1)C(=O)O [CARNOSINE] |

System: not listed separately
Assay: Antioxidant activity assessed as inhibition of AAPH-induced peroxyl radical generation measured as trolox equivalent at 10 uM preincubated for 30 mins followed by AAPH addition measured evey 60 secs for 60 cycles by ORAC-FL assay
Type: functional
Conditions: in the assay text read “90 secs” for “60 secs”
Summary of the method: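 Fluorescein (12 nM) preincubated with compound (1-20 µM) or Trolox standard (1-50 µM) in D-PBS, at least 30 min at 37 °C. Reaction started with AAPH (30 mM). Fluorescence (ex 485/em 520 nm) read every 90 s for 60 cycles. Net AUC is converted to Trolox equivalents via the Trolox calibration line. Values are reported at 10 µM, from at least three independent experiments in triplicate.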

| SMILES | Activity (umolequiv/umol) |
| --- | --- |
| NCCC(=O)N[C@@H](Cc1c[nH]cn1)C(=O)O | 0.08 |
| Cl.Cl.NCC(N)CCCCNC(=O)CCn1cccc(O)c1=O (stereo not drawn) | 1.21 |
| Cc1c(C)c2c(c(C)c1O)CCC(C)(C(=O)O)O2 (stereo not drawn) | 1 |

System: not listed separately
Assay: Metal chelating activity of compound assessed as compound-Cu2+ complex formation at 0.05 mM after 10 mins in presence of CuSO4.5H2O by complexometric indicator murexide based UV-Vis spectrophotometric analysis
Type: physicochemical
Conditions: 50 µM
Summary of the method: as §1

| Activity | SMILES |
| --- | --- |
| 12.05% | Cl.Cl.NCC(N)CCCCNC(=O)CCn1cccc(OCc2ccccc2)c1=O (stereo not drawn) |
| 19.87% | CC(C)(C)OC(=O)NCC(CCCCNC(=O)CCn1cccc(O)c1=O)NC(=O)OC(C)(C)C.Cl.Cl (stereo not drawn) |
| 44.49% | NCCN [ETHYLENEDIAMINE] |
| 24.51% | Cl.Cl.NCC(N)CCCCNC(=O)CCn1cccc(O)c1=O (stereo not drawn) |
| 0% | NCCC(=O)N[C@@H](Cc1cnc[nH]1)C(=O)O [CARNOSINE] |

Organism: Rattus norvegicus
Assay: Cytotoxicity against rat […] PC12 cells assessed as reduction in cell viability at 10 to 100 uM after 24 hrs by WST8-based CCK8 assay
Type: toxicity
Conditions: pc-12, 24 h
Summary of the method: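 PC12 Adh cells (rat pheochromocytoma-derived) grown in F-12K with 2.5% FBS, 15% horse serum and pen/strep at 37 °C, 5% CO2. Seeded at 5×10^3 cells/well; treated at 80% confluency with 10 or 100 µM for 24 h. 10% DMSO served as positive cytotoxicity control. CCK-8 added for 1 h at 37 °C, absorbance read at 450 nm. Viability given as % of untreated cells; at least three experiments in triplicate.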

| SMILES | Activity |
| --- | --- |
| Cl.Cl.NCC(N)CCCCNC(=O)CCn1cccc(O)c1=O (stereo not drawn) | Non-Toxic |

System: not listed separately
Assay: Metal chelating activity of compound assessed as compound-Cu2+ complex formation at 0.1 mM after 10 mins in presence of CuSO4.5H2O by complexometric indicator murexide based UV-Vis spectrophotometric analysis
Type: physicochemical
Conditions: 100 µM
Summary of the method: as §1

| Activity | SMILES |
| --- | --- |
| 21.41% | Cl.Cl.NCC(N)CCCCNC(=O)CCn1cccc(OCc2ccccc2)c1=O (stereo not drawn) |
| 34.48% | CC(C)(C)OC(=O)NCC(CCCCNC(=O)CCn1cccc(O)c1=O)NC(=O)OC(C)(C)C.Cl.Cl (stereo not drawn) |
| 69.82% | NCCN [ETHYLENEDIAMINE] |
| 41.17% | Cl.Cl.NCC(N)CCCCNC(=O)CCn1cccc(O)c1=O (stereo not drawn) |
| 0.72% | NCCC(=O)N[C@@H](Cc1cnc[nH]1)C(=O)O [CARNOSINE] |

System: not listed separately
Assay: Metal chelating activity of compound assessed as compound-Cu2+ complex formation at 2 mM after 10 mins in presence of CuSO4.5H2O by complexometric indicator murexide based UV-Vis spectrophotometric analysis
Type: physicochemical
Conditions: 2000 µM
Summary of the method: as §1

| Activity | SMILES |
| --- | --- |
| 67.84% | Cl.Cl.NCC(N)CCCCNC(=O)CCn1cccc(OCc2ccccc2)c1=O (stereo not drawn) |
| 94.72% | CC(C)(C)OC(=O)NCC(CCCCNC(=O)CCn1cccc(O)c1=O)NC(=O)OC(C)(C)C.Cl.Cl (stereo not drawn) |
| 100% | NCCN [ETHYLENEDIAMINE] |
| 87.04% | Cl.Cl.NCC(N)CCCCNC(=O)CCn1cccc(O)c1=O (stereo not drawn) |
| 41.7% | NCCC(=O)N[C@@H](Cc1cnc[nH]1)C(=O)O [CARNOSINE] |

System: not listed separately
Assay: Reactive carbonyl species trapping activity of compound assessed as MDA adduct formation at 10 mM preincubated for 24 hrs with MDA measured after 5 hrs by LCMS analysis
Type: physicochemical
Conditions: 10000 µM

| Activity | SMILES |
| --- | --- |
| 73% | Cl.Cl.NCC(N)CCCCNC(=O)CCn1cccc(O)c1=O (stereo not drawn) |
| 38% | NCCC(=O)N[C@@H](Cc1cnc[nH]1)C(=O)O [CARNOSINE] |

System: not listed separately
Assay: Metal chelating activity of compound assessed as compound-Cu2+ complex formation at 1 mM after 10 mins in presence of CuSO4.5H2O by complexometric indicator murexide based UV-Vis spectrophotometric analysis
Type: physicochemical
Conditions: 1000 µM
Summary of the method: as §1

| Activity | SMILES |
| --- | --- |
| 61.48% | Cl.Cl.NCC(N)CCCCNC(=O)CCn1cccc(OCc2ccccc2)c1=O (stereo not drawn) |
| 89.96% | CC(C)(C)OC(=O)NCC(CCCCNC(=O)CCn1cccc(O)c1=O)NC(=O)OC(C)(C)C.Cl.Cl (stereo not drawn) |
| 100% | NCCN [ETHYLENEDIAMINE] |
| 85.56% | Cl.Cl.NCC(N)CCCCNC(=O)CCn1cccc(O)c1=O (stereo not drawn) |
| 16.92% | NCCC(=O)N[C@@H](Cc1cnc[nH]1)C(=O)O [CARNOSINE] |

System: not listed separately
Assay: Metal chelating activity of compound assessed as compound-Cu2+ complex formation at 0.5 mM after 10 mins in presence of CuSO4.5H2O by complexometric indicator murexide based UV-Vis spectrophotometric analysis
Type: physicochemical
Conditions: 500 µM
Summary of the method: as §1

| Activity | SMILES |
| --- | --- |
| 51.43% | Cl.Cl.NCC(N)CCCCNC(=O)CCn1cccc(OCc2ccccc2)c1=O (stereo not drawn) |
| 76.54% | CC(C)(C)OC(=O)NCC(CCCCNC(=O)CCn1cccc(O)c1=O)NC(=O)OC(C)(C)C.Cl.Cl (stereo not drawn) |
| 100% | NCCN [ETHYLENEDIAMINE] |
| 81.17% | Cl.Cl.NCC(N)CCCCNC(=O)CCn1cccc(O)c1=O (stereo not drawn) |
| 5.39% | NCCC(=O)N[C@@H](Cc1cnc[nH]1)C(=O)O [CARNOSINE] |

System: not listed separately
Assay: Reactive carbonyl species trapping activity of compound assessed as MDA adduct formation at 10 mM preincubated for 24 hrs with MDA measured after 1 hr by LCMS analysis
Type: physicochemical
Conditions: 10000 µM

| Activity | SMILES |
| --- | --- |
| 69% | Cl.Cl.NCC(N)CCCCNC(=O)CCn1cccc(O)c1=O (stereo not drawn) |
| 40% | NCCC(=O)N[C@@H](Cc1cnc[nH]1)C(=O)O [CARNOSINE] |

System: not listed separately
Assay: Reactive carbonyl species trapping activity of compound assessed as MDA adduct formation at 10 mM preincubated for 24 hrs with MDA measured after 0.25 hrs by LCMS analysis
Type: physicochemical
Conditions: 10000 µM

| Activity | SMILES |
| --- | --- |
| 65% | Cl.Cl.NCC(N)CCCCNC(=O)CCn1cccc(O)c1=O (stereo not drawn) |
| 23% | NCCC(=O)N[C@@H](Cc1cnc[nH]1)C(=O)O [CARNOSINE] |

System: not listed separately
Assay: Reactive carbonyl species trapping activity of compound assessed as MGO adduct formation at 10 mM preincubated for 24 hrs with MGO measured after 5 hrs by LCMS analysis
Type: physicochemical
Conditions: 10000 µM

| Activity | SMILES |
| --- | --- |
| 99% | Cl.Cl.NCC(N)CCCCNC(=O)CCn1cccc(O)c1=O (stereo not drawn) |
| 58% | NCCC(=O)N[C@@H](Cc1cnc[nH]1)C(=O)O [CARNOSINE] |

System: not listed separately
Assay: Metal chelating activity of compound assessed as compound-Cu2+ complex formation at 0.08 mM after 10 mins in presence of CuSO4.5H2O by complexometric indicator murexide based UV-Vis spectrophotometric analysis
Type: physicochemical
Conditions: 80 µM
Summary of the method: as §1

| Activity | SMILES |
| --- | --- |
| 19.27% | Cl.Cl.NCC(N)CCCCNC(=O)CCn1cccc(OCc2ccccc2)c1=O (stereo not drawn) |
| 30.19% | CC(C)(C)OC(=O)NCC(CCCCNC(=O)CCn1cccc(O)c1=O)NC(=O)OC(C)(C)C.Cl.Cl (stereo not drawn) |
| 64.61% | NCCN [ETHYLENEDIAMINE] |
| 34.87% | Cl.Cl.NCC(N)CCCCNC(=O)CCn1cccc(O)c1=O (stereo not drawn) |
| 0.38% | NCCC(=O)N[C@@H](Cc1cnc[nH]1)C(=O)O [CARNOSINE] |

System: not listed separately
Assay: Reactive carbonyl species trapping activity of compound assessed as MDA adduct formation at 10 mM preincubated for 24 hrs with MDA measured after 0.5 hrs by LCMS analysis
Type: physicochemical
Conditions: 10000 µM

| Activity | SMILES |
| --- | --- |
| 32% | NCCC(=O)N[C@@H](Cc1cnc[nH]1)C(=O)O [CARNOSINE] |

System: not listed separately
Assay: Reactive carbonyl species trapping activity of compound assessed as MDA adduct formation at 10 mM preincubated for 24 hrs with MDA measured after 24 hrs by LCMS analysis
Type: physicochemical
Conditions: 10000 µM

| Activity | SMILES |
| --- | --- |
| 95% | Cl.Cl.NCC(N)CCCCNC(=O)CCn1cccc(O)c1=O (stereo not drawn) |
| 66% | NCCC(=O)N[C@@H](Cc1cnc[nH]1)C(=O)O [CARNOSINE] |

System: not listed separately
Assay: Reactive carbonyl species trapping activity of compound assessed as MGO adduct formation at 10 mM preincubated for 24 hrs with MGO measured after 15 mins by LCMS analysis
Type: physicochemical
Conditions: 0.25 h, 10000 µM

| Activity | SMILES |
| --- | --- |
| 98% | Cl.Cl.NCC(N)CCCCNC(=O)CCn1cccc(O)c1=O (stereo not drawn) |
| 46% | NCCC(=O)N[C@@H](Cc1cnc[nH]1)C(=O)O [CARNOSINE] |

System: not listed separately
Assay: Reactive carbonyl species trapping activity of compound assessed as MGO adduct formation at 10 mM preincubated for 24 hrs with MGO measured after 24 hrs by LCMS analysis
Type: physicochemical
Conditions: 10000 µM

| Activity | SMILES |
| --- | --- |
| 100% | Cl.Cl.NCC(N)CCCCNC(=O)CCn1cccc(O)c1=O (stereo not drawn) |
| 59% | NCCC(=O)N[C@@H](Cc1cnc[nH]1)C(=O)O [CARNOSINE] |

System: not listed separately
Assay: Metal chelating activity of compound assessed as compound-Cu2+ complex formation at 200 uM after 10 mins in presence of CuSO4.5H2O by complexometric indicator murexide based UV-Vis spectrophotometric analysis
Type: physicochemical
Conditions: not given
Summary of the method: as §1

| Activity | SMILES |
| --- | --- |
| 33.91% | Cl.Cl.NCC(N)CCCCNC(=O)CCn1cccc(OCc2ccccc2)c1=O (stereo not drawn) |
| 54.61% | CC(C)(C)OC(=O)NCC(CCCCNC(=O)CCn1cccc(O)c1=O)NC(=O)OC(C)(C)C.Cl.Cl (stereo not drawn) |
| 100% | NCCN [ETHYLENEDIAMINE] |
| 62.77% | Cl.Cl.NCC(N)CCCCNC(=O)CCn1cccc(O)c1=O (stereo not drawn) |
| 1.53% | NCCC(=O)N[C@@H](Cc1cnc[nH]1)C(=O)O [CARNOSINE] |

System: not listed separately
Assay: Reactive carbonyl species trapping activity of compound assessed as MGO adduct formation at 10 mM preincubated for 24 hrs with MGO measured after 0.5 hrs by LCMS analysis
Type: physicochemical
Conditions: 10000 µM

| Activity | SMILES |
| --- | --- |
| 96% | Cl.Cl.NCC(N)CCCCNC(=O)CCn1cccc(O)c1=O (stereo not drawn) |
| 51% | NCCC(=O)N[C@@H](Cc1cnc[nH]1)C(=O)O [CARNOSINE] |
